Measurements reported in ChEMBL document CHEMBL2375307, “Synthesis and identification of β-aryloxyquinoline based diversely fluorine substituted N-aryl quinolone derivatives as a new class of antimicrobial, antituberculosis and antioxidant agents” (Eur J Med Chem, 2013).
Values after ≈ are worked out from the molar mass of the structure shown.

Columns and labels:
Escherichia coli = assay: Antibacterial activity against Escherichia coli MTCC 443 assessed as growth inhibition after overnight incubation by NCCLS broth microdilution method; format: functional
How it was run: (§1)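 Broth microdilution per NCCLS in Mueller Hinton broth, compounds diluted in DMSO. Primary screen at 500, 250 and 200 µg/mL; actives retested at 100, 62.5, 50, 25 and 12.5 µg/mL. Tubes incubated overnight at 37 °C. […] Non-growing tubes subcultured overnight at 37 °C to judge bacteriostatic versus bactericidal action.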

Vibrio cholerae = assay: Antibacterial activity against Vibrio cholerae MTCC 3906 assessed as growth inhibition after overnight incubation by NCCLS broth microdilution method; format: functional
Candida albicans = assay: Antifungal activity against Candida albicans MTCC 227 assessed as growth inhibition after overnight incubation by NCCLS broth microdilution method; format: functional; how it was run: as §1
Aspergillus fumigatus = assay: Antifungal activity against Aspergillus fumigatus MTCC 3008 assessed as growth inhibition after overnight incubation by NCCLS broth microdilution method; format: functional; how it was run: as §1
Clostridium tetani = assay: Antibacterial activity against Clostridium tetani MTCC 449 assessed as growth inhibition after overnight incubation by NCCLS broth microdilution method; format: functional
Streptococcus pneumoniae = assay: Antibacterial activity against Streptococcus pneumoniae MTCC 1936 assessed as growth inhibition after overnight incubation by NCCLS broth microdilution method; format: functional; how it was run: as §1
Bacillus subtilis = assay: Antibacterial activity against Bacillus subtilis MTCC 441 assessed as growth inhibition after overnight incubation by NCCLS broth microdilution method; format: functional; how it was run: as §1
[1] = Antioxidant activity of the compound assessed as ascorbic acid equivalent of ferric tripyridyl triazine reducing activity at 200 ug/mL after 15 mins by FRAP assay; format: functional
How it was run: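 FRAP, modified Benzie and Strain method. Fe(III)-TPTZ reagent made with TPTZ in 40 mM HCl, FeCl3 solution and acetate buffer pH 3.6. 200 µL sample solution mixed with 3 mL reagent and held 15 min at 37 °C. Fe(II)-TPTZ read at 593 nm against an ascorbic acid standard, expressed as ascorbic acid equivalents (mmol/100 g compound).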

[2] = system: Mycobacterium tuberculosis; assay: Antitubercular activity against Mycobacterium tuberculosis H37Rv assessed as growth inhibition at 250 ug/mL after 12 to 28 days by Lowenstein-Jensen method relative to control; format: functional; settings: read-out: GI
How it was run: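 Modified Lowenstein-Jensen method. Compound at 250 in DMSO added to liquid L-J medium, then sterilized by inspissation and incubated 24 h at 37 °C. Streaked with H37Rv harvested in 0.85% saline (5 × 10⁴ bacilli/tube) and incubated at 37 °C. Colonies read at 12, 22 and 28 days versus drug-free control; no colonies or <20 colonies scored as inhibition.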

Salmonella typhi = assay: Antibacterial activity against Salmonella typhi MTCC 98 assessed as growth inhibition after overnight incubation by NCCLS broth microdilution method; format: functional, Salmonella enterica subsp. enterica serovar Typhi; settings: Salmonella enterica

| Compound | MIC (Escherichia coli) | MIC (Vibrio cholerae) | MIC (Candida albicans) | MIC (Aspergillus fumigatus) | MIC (Clostridium tetani) | MIC (Streptococcus pneumoniae) | MIC (Bacillus subtilis) | Activity [1] | inhibition of growth at 250 µg/mL [2] | MIC (Salmonella typhi) |
| --- | --- | --- | --- | --- | --- | --- | --- | --- | --- | --- |
| CC1(C)CC(=O)C2=C(C1)N(c1cc(F)ccc1F)C(N)=C(C#N)C2c1cc2cc(Cl)ccc2nc1Oc1ccc(C#N)cc1 (stereo not drawn) | 250 µg/mL (≈ 411 µM) | 250 µg/mL (≈ 411 µM) | 1000 µg/mL (≈ 1640 µM) | > 1000 µg/mL | 125 µg/mL (≈ 206 µM) | 250 µg/mL (≈ 411 µM) | 100 µg/mL (≈ 164 µM) | 2.17 equiv | 87% | 125 µg/mL (≈ 206 µM) |
| COc1ccc2nc(Oc3ccc(C#N)cc3)c(C3C(C#N)=C(N)N(c4cc(F)ccc4F)C4=C3C(=O)CCC4)cc2c1 (stereo not drawn) | 250 µg/mL (≈ 434 µM) | 250 µg/mL (≈ 434 µM) | 1000 µg/mL (≈ 1740 µM) | 1000 µg/mL (≈ 1740 µM) | 125 µg/mL (≈ 217 µM) | 125 µg/mL (≈ 217 µM) | 200 µg/mL (≈ 347 µM) | 278 equiv | 35% | 100 µg/mL (≈ 174 µM) |
| COc1ccc2nc(Oc3ccc(C#N)cc3)c(C3C(C#N)=C(N)N(c4ccc(F)c(F)c4)C4=C3C(=O)CCC4)cc2c1 (stereo not drawn) | 500 µg/mL (≈ 869 µM) | 250 µg/mL (≈ 434 µM) | 1000 µg/mL (≈ 1740 µM) | 1000 µg/mL (≈ 1740 µM) | 200 µg/mL (≈ 347 µM) | 200 µg/mL (≈ 347 µM) | 200 µg/mL (≈ 347 µM) | 369 equiv | 88% | 500 µg/mL (≈ 869 µM) |
| O=C(O)c1cn(C2CC2)c2cc(N3CCNCC3)c(F)cc2c1=O [CIPROFLOXACIN] | 25 µg/mL (≈ 75.4 µM) | 25 µg/mL (≈ 75.4 µM) |  |  |  | 50 µg/mL (≈ 151 µM) |  |  |  | 25 µg/mL (≈ 75.4 µM) |
| CCn1cc(C(=O)O)c(=O)c2cc(F)c(N3CCNCC3)cc21 [NORFLOXACIN] | 10 µg/mL (≈ 31.3 µM) | 10 µg/mL (≈ 31.3 µM) |  |  | 50 µg/mL (≈ 157 µM) | 10 µg/mL (≈ 31.3 µM) | 100 µg/mL (≈ 313 µM) |  |  | 10 µg/mL (≈ 31.3 µM) |
| N#Cc1ccc(Oc2nc3ccc(Cl)cc3cc2C=O)cc1 | 250 µg/mL (≈ 810 µM) | 200 µg/mL (≈ 648 µM) | > 1000 µg/mL | 250 µg/mL (≈ 810 µM) | 125 µg/mL (≈ 405 µM) | 125 µg/mL (≈ 405 µM) | 125 µg/mL (≈ 405 µM) | 34.9 equiv | 61% | 200 µg/mL (≈ 648 µM) |
| Cc1ccc2nc(Oc3ccc(C#N)cc3)c(C3C(C#N)=C(N)N(c4cc(F)ccc4F)C4=C3C(=O)CCC4)cc2c1 (stereo not drawn) | 100 µg/mL (≈ 179 µM) | 62.5 µg/mL (≈ 112 µM) | 250 µg/mL (≈ 447 µM) | > 1000 µg/mL | 200 µg/mL (≈ 357 µM) | 250 µg/mL (≈ 447 µM) | 125 µg/mL (≈ 223 µM) | 239 equiv | 80% | 50 µg/mL (≈ 89.4 µM) |
| CC1(C)S[C@@H]2[C@H](NC(=O)[C@H](N)c3ccccc3)C(=O)N2[C@H]1C(=O)O [AMPICILLIN] | 100 µg/mL (≈ 286 µM) | 100 µg/mL (≈ 286 µM) |  |  | 250 µg/mL (≈ 715 µM) | 100 µg/mL (≈ 286 µM) | 250 µg/mL (≈ 715 µM) |  |  | 100 µg/mL (≈ 286 µM) |
| COc1ccc2nc(Oc3ccc(C#N)cc3)c(C3C(C#N)=C(N)N(c4ccc(F)c(F)c4)C4=C3C(=O)CC(C)(C)C4)cc2c1 (stereo not drawn) | 62.5 µg/mL (≈ 104 µM) | 100 µg/mL (≈ 166 µM) | > 1000 µg/mL | > 1000 µg/mL | 250 µg/mL (≈ 414 µM) | 250 µg/mL (≈ 414 µM) | 250 µg/mL (≈ 414 µM) | 153 equiv | 24% | 200 µg/mL (≈ 331 µM) |
| N#CC1=C(N)N(c2cc(F)ccc2F)C2=C(C(=O)CCC2)C1c1cc2ccccc2nc1Oc1ccc(C#N)cc1 (stereo not drawn) | 100 µg/mL (≈ 183 µM) | 200 µg/mL (≈ 367 µM) | > 1000 µg/mL | 250 µg/mL (≈ 458 µM) | 125 µg/mL (≈ 229 µM) | 250 µg/mL (≈ 458 µM) | 100 µg/mL (≈ 183 µM) | 16.4 equiv | 10% | 250 µg/mL (≈ 458 µM) |
| Cc1ccc2nc(Oc3ccc(C#N)cc3)c(C=O)cc2c1 | 62.5 µg/mL (≈ 217 µM) | 125 µg/mL (≈ 434 µM) | > 1000 µg/mL | 250 µg/mL (≈ 867 µM) | 100 µg/mL (≈ 347 µM) | 200 µg/mL (≈ 694 µM) | 100 µg/mL (≈ 347 µM) | 16 equiv | 26% | 125 µg/mL (≈ 434 µM) |
| COc1ccc2nc(Oc3ccc(C#N)cc3)c(C3C(C#N)=C(N)N(c4cccc(C(F)(F)F)c4)C4=C3C(=O)CC(C)(C)C4)cc2c1 (stereo not drawn) | 125 µg/mL (≈ 197 µM) | 250 µg/mL (≈ 393 µM) | 1000 µg/mL (≈ 1570 µM) | 500 µg/mL (≈ 787 µM) | 500 µg/mL (≈ 787 µM) | 200 µg/mL (≈ 315 µM) | 250 µg/mL (≈ 393 µM) | 14.3 equiv | 62% | 200 µg/mL (≈ 315 µM) |
| COC1=CC(=O)C[C@@H](C)[C@]12Oc1c(Cl)c(OC)cc(OC)c1C2=O [GRISEOFULVIN] |  |  | 500 µg/mL (≈ 1420 µM) | 100 µg/mL (≈ 283 µM) |  |  |  |  |  |  |
